What was measured:
Assay type in all cases: functional, cell-based
A549 = assay: Cytotoxicity against human A549 cells
In short: (§1)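 Cytotoxicity was run by a previously described procedure, with mithramycin as the positive control, and IC50 values were derived. P-388 cells were a gift from an academic laboratory, and the A549 and HT-29 cells were obtained from a culture collection.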

HT-29 = assay: Cytotoxicity against human HT29 cells; in short: as §1
P388 = assay: Cytotoxicity against mouse P388 cells; in short: as §1

Structure (SMILES) | IC50 (A549) | IC50 (HT-29) | IC50 (P388)
C[C@@H]1C(=O)O[C@H]2CCC3=CC(=O)C[C@H](C)[C@@]3(C)[C@H]21 | > 50 µM | > 50 µM | > 50 µM
C[C@H]1[C@H]2[C@@H](CCC3=C[C@@H](O)C[C@H](C)[C@]32C)O[C@@H]1O [ARMATIN A] | > 50 µM | > 50 µM | > 50 µM
C[C@@H]1C(=O)O[C@@H]2CCC3=C[C@@H](O)C[C@H](C)[C@@]3(C)[C@@H]12 [ARMATIN B] | > 50 µM | > 50 µM | > 50 µM
CO[C@H]1O[C@@H]2CCC3=C[C@@H](O)C[C@H](C)[C@@]3(C)[C@H]2[C@@H]1C [ARMATIN C] | > 50 µM | > 50 µM | > 50 µM
CO[C@@H]1O[C@H]2CCC3=C[C@@H](O)C[C@H](C)[C@@]3(C)[C@H]2[C@@H]1C [ARMATIN D] | > 50 µM | > 50 µM | > 50 µM
CO[C@@H]1O[C@H]2CCC3=CC(=O)C[C@H](C)[C@@]3(C)[C@H]2[C@@H]1C [ARMATIN E] | > 50 µM | > 50 µM | > 50 µM
C=C(CC[C@@H](C)[C@H]1CC[C@H]2[C@@H]3C[C@H]4O[C@]45C[C@@H](O)CC[C@]5(COC(C)=O)[C@H]3CC[C@]12C)C(C)C [ARMATINOL A] | 7.6 µM | 6.5 µM | 6.1 µM
C=C(CC[C@@H](C)[C@H]1CC[C@H]2[C@@H]3C[C@@H](O)[C@@]4(O)C[C@@H](O)CC[C@]4(COC(C)=O)[C@H]3CC[C@]12C)C(C)C [ARMATINOL B] | – | 3.1 µM | 3.2 µM
CO[C@H](C(=O)[C@@H](O)[C@@H](C)O)[C@@H]1Cc2cc3cc(O[C@H]4C[C@@H](O[C@@H]5C[C@@H](O)[C@H](O)[C@@H](C)O5)[C@H](O)[C@@H](C)O4)c(C)c(O)c3c(O)c2C(=O)[C@H]1O[C@H]1C[C@@H](O[C@@H]2C[C@@H](O)[C@@H](O[C@@H]3C[C@](C)(O)[C@H](O)[C@@H](C)O3)[C@@H](C)O2)[C@H](O)[C@@H](C)O1 [PLICAMYCIN] | 0.2 µM | 0.3 µM | 0.1 µM

Reference: ChEMBL document CHEMBL1148216, “New nardosinanes and 19-oxygenated ergosterols from the soft coral Nephthea armata collected in Taiwan” (J Nat Prod, 2004)
